According to ChEMBL document CHEMBL2057080, “Synthesis, biological evaluation, and structure-activity relationships of a novel class of apurinic/apyrimidinic endonuclease 1 inhibitors” (J Med Chem, 2012):
Activity calls are given as the source filed them. No cut-off for these calls is given here.

What was measured:
[1] = molecular target: T1, DNA repair nuclease/redox regulator APEX1 (Homo sapiens, UniProt P27695); assay: Inhibition of human recombinant APE1 at 57 uM after 15 mins by fluorescence based HTS assay
T1 sequence (P27695 whole entry): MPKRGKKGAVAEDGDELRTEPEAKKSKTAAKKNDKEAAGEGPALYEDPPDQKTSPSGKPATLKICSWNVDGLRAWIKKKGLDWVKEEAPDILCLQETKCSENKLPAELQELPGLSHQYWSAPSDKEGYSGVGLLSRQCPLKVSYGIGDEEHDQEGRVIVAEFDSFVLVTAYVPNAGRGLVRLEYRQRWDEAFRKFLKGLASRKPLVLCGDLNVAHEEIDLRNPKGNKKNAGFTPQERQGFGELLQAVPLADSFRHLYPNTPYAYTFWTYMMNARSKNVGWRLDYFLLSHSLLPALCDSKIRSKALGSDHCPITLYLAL
Outline: (§1)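 APE1 inhibition was measured in the fluorescence-based qHTS format at up to 57 µM. IC50 is the average of three separate experiments.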

[2] = molecular target: T1, DNA repair nuclease/redox regulator APEX1; assay: Inhibition of human recombinant APE1 after 15 mins by fluorescence based HTS assay; outline: as §1
[3] = molecular target: T1, DNA repair nuclease/redox regulator APEX1; assay: Inhibition of APE1 in human HeLa whole cell extract using […]-5'-AP-DNA as substrate assessed as activity remaining at 100 uM incubated for 15 mins prior to substrate addition measured after 5 mins by PAGE analysis relative to control
Outline: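 HeLa whole cell extract (300 ng; KCl-extracted hypotonic lysate) was preincubated with inhibitor for 15 min at room temperature, at 100 µM or at 0–100 µM. Then 0.5 pmol 32P AP-DNA was added for 5 min at 37 °C. Samples were run on denaturing PAGE, and incision is reported relative to the no-inhibitor control, from three independent measurements.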

[4] = molecular target: T1, DNA repair nuclease/redox regulator APEX1; assay: Inhibition of recombinant APE1 using […]-5'-AP-DNA as substrate incubated for 15 mins prior to substrate addition measured after 5 mins by PAGE analysis
[5] = molecular target: T1, DNA repair nuclease/redox regulator APEX1; assay: Inhibition of APE1 in human HeLa cells assessed as accumulation of genomic AP sites […] after 24 hrs by aldehyde reactive probe-based assay relative to control; format: cell-based
Outline: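 HeLa cells at 80% confluency were exposed for 24 h at 37 °C to DMSO, 275 µM MMS, or 7.5 µM inhibitor, each alone, or to 275 µM MMS plus 7.5 µM inhibitor. Genomic DNA was isolated and adjusted to 100 ng/µL. 10 µL was labelled with aldehyde reactive probe (biotin-hydrazide reagent) and AP sites were quantified by kit. Samples ran in triplicate and were compared with a Student's t test.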

Structure (SMILES)	inhibition [1]	IC50 [2]	other results
O=C(O)c1cc2cccc([N+](=O)[O-])c2[nH]1	40%		
CC(=O)Nc1sc2c(c1-c1nc3ccccc3s1)CCSC2	56%		
CC(=O)Nc1sc2c(c1-c1cc3ccccc3[nH]1)CCNC2		> 57 µM	
CC(=O)Nc1sc2c(c1-c1nc(-c3ccccc3)cs1)CCN(C(C)C)C2		2.9 µM	Activity [3]: 15%; IC50 [4]: 3 µM
O=C(Nc1sc2c(c1-c1nc3ccccc3s1)CCNC2)C1CCCC1	55%		
C#CCCC(=O)Nc1sc2c(c1-c1nc3ccccc3s1)CCNC2		12 µM	
Cc1noc(Nc2sc3c(c2-c2nc4ccccc4s2)CCNC3)n1		18.2 µM	
CCCCC(=O)Nc1sc2c(c1-c1nc3ccccc3s1)CCN(C(C)C)C2		9.1 µM	
CC(=O)Nc1sc2c(c1-c1ccco1)CCNC2	41%		
CC(C)N1CCc2c(sc(N)c2-c2nc3ccccc3s2)C1	40%		
CC(=O)Nc1sc2c(c1C#N)CCN(C(C)C)C2	31%		
CC(=O)Nc1sc2c(c1-c1nc3ccccc3s1)CCN(C(=O)OC(C)(C)C)C2		> 57 µM	
COC(=O)Nc1sc2c(c1-c1nc3ccccc3s1)CCNC2		11.1 µM	
CC(=O)Nc1sc2c(c1Br)CCNC2	30%		
O=C(Nc1sc2c(c1-c1nc3ccccc3s1)CCNC2)C(F)F		3.8 µM	Activity [3]: 38%; IC50 [4]: 4 µM
CC(=O)Nc1sc2c(c1-c1nc3ccccc3s1)CCNC2		2.9 µM	Activity [3]: 1.4%; IC50 [4]: 5 µM
CC(=O)Nc1sc2c(c1-c1nc3ccccc3s1)CN(C(C)C)C2		3.1 µM	Activity [3]: 57%; IC50 [4]: 4 µM
O=C(Nc1sc2c(c1-c1nc3ccccc3s1)CCNC2)C1CC1		6 µM	
CC(C)N1CCc2c(sc(NC(=O)C3CCCCC3)c2-c2nc3ccccc3s2)C1		8.3 µM	
CC(=O)Nc1sc2c(c1-c1ccccc1)CCNC2	42%		
CC(=O)Nc1sc2c(c1-c1cccs1)CCNC2	34%		
CC(=O)Nc1sc2c(c1-c1ncco1)CCNC2	45%		
CC(=O)Nc1sc2c(c1-c1nc3ccccc3s1)CCN(C)C2		3.8 µM	Activity [3]: 26%; IC50 [4]: 5 µM
O=C(O)c1sc2c(c1-c1nc3ccccc3s1)CCNC2		> 57 µM	
CC(=O)Nc1sc2c(c1-c1cccc3ccccc13)CCNC2		> 57 µM	
O=C(Nc1sc2c(c1-c1nc3ccccc3s1)CCNC2)C(F)(F)F		17.6 µM	
CC(=O)Nc1sc2c(c1-c1nc3ccccc3s1)CNCC2	31%		
CC(=O)Nc1sc2c(c1-c1nc3ccccc3s1)CCN(C(C)C)CC2		17.6 µM	Activity [3]: 1.1%; IC50 [4]: 13 µM
COS(C)(=O)=O			inhibition [5]: Active
COC(=O)c1sc2c(c1-c1nc3ccccc3s1)CCNC2		> 57 µM	

More lines, main results first:

inhibition [1]	IC50 [2]	Structure (SMILES)	other results
53%		CC(C)N1CCc2c(sc(NC(=O)Cc3ccccc3)c2-c2nc3ccccc3s2)C1	
57%		CC(C)N1CCc2c(sc(NC(=O)c3ccccc3)c2-c2nc3ccccc3s2)C1	
57%		C#CCCC(=O)Nc1sc2c(c1-c1nc3ccccc3s1)CCN(C(C)C)C2	
	12.9 µM	CC(=O)Nc1sc2c(c1-c1nc3ccccc3s1)CCCN(C(C)C)C2	Activity [3]: 14%; IC50 [4]: 14 µM
	5.3 µM	CC(C)N1CCc2c(sc(NC(=O)C(F)F)c2-c2nc3ccccc3s2)C1	
	> 57 µM	CC(C)(C)C(=O)Nc1sc2c(c1-c1nc3ccccc3s1)CCNC2	
	25.2 µM	c1ccc2sc(-c3csc4c3CCNC4)nc2c1	
41%		CC(=O)Nc1sc2c(c1-c1nc3ccccc3s1)CCOC2	
59%		CC(=O)Nc1sc2c(c1-c1nc3ccccc3s1)CCN(C(C)=O)C2	
	> 57 µM	CC(=O)Nc1sc2c(c1-c1csc3ccccc13)CCNC2	
29%		CC(=O)Nc1sc2c(c1C(=O)O)CCNC2	
	> 57 µM	Cc1nnc(-c2sc3c(c2-c2nc4ccccc4s2)CCNC3)o1	
	> 57 µM	O=C(CCc1ccccc1)Nc1sc2c(c1-c1nc3ccccc3s1)CCNC2	
23%		CC(=O)Nc1sc2c(c1-c1cc3ccccc3s1)CCNC2	
66%		CC(=O)Nc1sc2c(c1-c1cc3ccccc3o1)CCNC2	
	19 µM	Cc1nnc(Nc2sc3c(c2-c2nc4ccccc4s2)CCNC3)o1	
55%		CC(=O)Nc1sc2c(c1-c1nccs1)CCNC2	
	> 57 µM	CC(=O)Nc1sc2cnccc2c1-c1nc2ccccc2s1	
47%		CC(=O)Nc1cc2c(s1)CNCC2	
29%		CC(=O)Nc1sc2c(c1-c1nc3ccccc3s1)CCS(=O)(=O)C2	
	> 57 µM	Cc1noc(-c2sc3c(c2-c2nc4ccccc4s2)CCNC3)n1	
41%		CC(=O)Nc1sc2c(c1-c1nc3ccccc3s1)CCN(Cc1ccccc1)C2	
	20.4 µM	CC(=O)Nc1sc2c(c1-c1nc3ccccc3o1)CCN(C(C)C)C2	Activity [3]: 12%; IC50 [4]: 13 µM
